Molecules are shown by their SMILES.

In assay [1] the target is T1, Histamine H4 receptor (Homo sapiens, UniProt Q9H3N8). Description: Agonist activity at human histamine H4 receptor expressed in human SK-N-MC cells assessed as effect on forskolin-induced cAMP accumulation after 6 hrs. The assay is classed as functional, cell-based. The procedure, abridged:
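SK-N-MC cells with CRE-driven β-galactosidase reporter. Compound added to medium for 10 min at room temperature, then forskolin (5 µM final), 6 h at 37 °C. Chlorophenol red β-D-galactopyranoside substrate read at A570. α set against histamine (full agonist) = 1.0.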
(Changes in cAMP serve as a functional read-out for many G protein-coupled receptors.)

For assay [2], the target named is T1, Histamine H4 receptor. As to the kind of experiment: Agonist activity at human histamine H4 receptor expressed in human SK-N-MC cells assessed as effect on forskolin-induced cAMP accumulation after 6 hrs relative to histamine. It counts as functional, cell-based. In short, it runs like this:
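SK-N-MC cells expressing human H4 receptor with a cAMP-responsive-element β-galactosidase reporter. Compound incubated 10 min at room temperature, then forskolin (5 µM final), then 6 h at 37 °C. Cells frozen overnight at -40 °C, lysed in phosphate buffer pH 8, chlorophenolred β-D-galactopyranoside substrate added, absorbance read at 570 nm. α calculated relative to histamine (full agonist) set as 1.0.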

In assay [3] the target is T1, Histamine H4 receptor. As to the kind of experiment: Displacement of [3H]histamine from human histamine H4 receptor. Background: Loss of bound radioactivity is the signal in a displacement assay; it reports binding, not function.
Assay [4] deals with T1, Histamine H4 receptor. Description: Antagonist activity at human histamine H4 receptor expressed in human SK-N-MC cells assessed as inhibition of forskolin-stimulated cAMP accumulation after 6 hrs. The assay is classed as functional, cell-based. The following applies: read-out: pA2 (converted). In short, it runs like this:
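pA2 format on SK-N-MC cells carrying a CRE-controlled β-galactosidase reporter. Cells were preincubated with compound for 10 min, then with histamine agonist for 10 min, then forskolin was added, followed by 6 h at 37 °C. Lysis used phosphate/Mg/Mn buffer at pH 8 with Triton X-100 and β-mercaptoethanol. Chlorophenol red β-D-galactopyranoside turnover was read at 570 nm.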

T1 sequence (Q9H3N8 whole entry): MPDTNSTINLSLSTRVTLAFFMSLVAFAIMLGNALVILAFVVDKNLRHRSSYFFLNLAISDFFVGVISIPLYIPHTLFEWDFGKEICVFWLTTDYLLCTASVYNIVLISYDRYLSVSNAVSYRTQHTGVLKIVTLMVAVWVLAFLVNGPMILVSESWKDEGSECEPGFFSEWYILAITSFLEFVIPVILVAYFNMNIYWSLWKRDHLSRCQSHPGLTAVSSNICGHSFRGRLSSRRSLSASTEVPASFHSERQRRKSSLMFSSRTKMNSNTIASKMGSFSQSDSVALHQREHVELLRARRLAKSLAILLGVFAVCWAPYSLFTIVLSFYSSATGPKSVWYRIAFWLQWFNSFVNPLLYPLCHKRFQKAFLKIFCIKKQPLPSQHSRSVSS

With `CC(C)Nc1cc(N2CCN(C)CC2)cc(N)n1`, in assay [1], the EC50 came out at 0.533 µM. Besides, the Alpha max in assay [2] stood at 0.6. In assay [3], the Ki is 28 nM.

Molecule `CC(C)N(C)c1nc(N)cc(N2CCN(C)CC2)n1` came in with a Ki in assay [3] of 853 nM. This counts as sub-micromolar.

`CN[C@H]1CCN(c2cc(N3CCCC3)nc(N)n2)C1` registered a Ki in assay [3] of 83 nM.

For the molecule `CN1CCN(c2cc(N3CCCC3)nc(N)n2)CC1`, the Kb in assay [4] is 2 nM. Moreover, the EC50 in assay [1] was more than 10 µM. In assay [3], this molecule displayed a Ki of 6 nM.

In assay [3], `CN[C@@H]1CCN(c2cc(N)nc(NCCO)n2)C1` showed a Ki of 255 nM.

`CN1CCN(c2cc(N)nc(NCc3ccccc3)n2)CC1` displayed a Ki in assay [3] of 1080 nM.

Turning to `CN[C@@H]1CCN(c2cc(N3CCCC3)nc(N)n2)C1`, the Kb in assay [4] is 7.94 nM. In assay [1], the EC50 is more than 10 µM. This molecule also displayed a Ki in assay [3] of 36 nM.

With `CN[C@@H]1CCN(c2cc(N)nc(NCC(C)C)c2)C1`, in assay [4], the Kb is 1.58 nM. Further, the EC50 in assay [1] is more than 10 µM. Besides, the Ki in assay [3] turned out to be 0.2 nM.

For `CC(C)Nc1nc(N)cc(N2CCN(C)CC2)n1`, affinity in assay [3] was put at a Ki of 162 nM.

For `CC(C)N(C)c1cc(N2CCN(C)CC2)cc(N)n1`, in assay [3], the Ki was 189 nM.

`CN[C@@H]1CCN(c2cc(N)nc(N(C)C(C)C)c2)C1` yielded a Ki in assay [3] of 29 nM.

For the molecule `CN1CCN(c2cc(NCc3ccccc3)nc(N)n2)CC1`, in assay [3], the Ki stood at 20 nM.

Regarding `CN[C@@H]1CCN(c2cc(N(C)C(C)C)nc(N)n2)C1`, the Ki in assay [3] was found to be 51 nM. This Ki lies about 2.5-fold higher than the previous one.

With `CN[C@@H]1CCN(c2cc(N)nc(NC3CCCC3)n2)C1`, in assay [4], the Kb is 12.6 nM. Besides, the EC50 in assay [1] was more than 10 µM. This molecule showed a Ki in assay [3] of 6 nM.

In turn, `CN[C@@H]1CCN(c2cc(N)nc(NCC(C)(C)C)c2)C1` registered a Ki in assay [3] of 0.04 nM.

Turning to `CN[C@@H]1CCN(c2cc(NCc3ccccc3)nc(N)n2)C1`, the affinity in assay [3], expressed as Ki, was 58 nM.

On to `CC(C)CNc1cc(N2CCN(C)CC2)nc(N)n1`, for which, in assay [4], the Kb was 1.26 nM. Besides, the EC50 in assay [1] was more than 10 µM. This molecule showed a Ki in assay [3] of 2 nM.

As for `CN[C@@H]1CCN(c2cc(N)nc(N(C)C(C)C)n2)C1`, the affinity in assay [3], expressed as Ki, was 140 nM.

As to `CC(C)CNc1nc(N)cc(N2CCN(C)CC2)n1`, in assay [1], the EC50 stood at 0.086 µM. Besides, the Alpha max in assay [2] came to 0.71. Moreover, the affinity in assay [3], expressed as Ki, was 15 nM.

Consider `CN1CCN(c2cc(N)nc(N3CCCC3)c2)CC1`, for which, in assay [4], the Kb is 20 nM. Further, in assay [1], the EC50 was more than 10 µM. Further, the Ki in assay [3] came out at 100 nM.

As for `Nc1nc(N2CCCC2)cc(N2CCNCC2)n1`, the EC50 in assay [1] is more than 10 µM. Also, in assay [3], the Ki is 8 nM.

As for `CN1CCN(c2cc(N)nc(NC3CCCC3)c2)CC1`, the EC50 in assay [1] came to 0.011 µM. Also, the Alpha max in assay [2] stood at 0.73. Moreover, the affinity in assay [3], expressed as Ki, was 3 nM.

As to `CN1CCN(c2cc(N)nc(NCCO)n2)CC1`, the Ki in assay [3] came to 1160 nM.

In the case of `CC(C)N(C)c1cc(N2CCN(C)CC2)nc(N)n1`, in assay [1], the EC50 is more than 10 µM. The same molecule displayed a Ki in assay [3] of 24 nM.

In assay [3], `CN1CCN(c2cc(N)nc(NCc3ccccc3)c2)CC1` came in with a Ki of 148 nM.

`CN[C@@H]1CCN(c2cc(N)nc(N3CCCC3)c2)C1`: the Kb in assay [4] was 15.8 nM. For the same molecule, in assay [1], the EC50 was more than 10 µM. Affinity in assay [3] was put at a Ki of 77 nM.

As to `CN1CCN(c2cc(N)nc(N3CCCC3)n2)CC1`, the Ki in assay [3] was 132 nM.

In assay [3], `CN1CCN(c2cc(N)nc(NCC(C)(C)C)c2)CC1` had a Ki of 0.3 nM.

`CN[C@@H]1CCN(c2cc(NC3CCCC3)nc(N)n2)C1`: the Kb in assay [4] is 0.398 nM. Also, the EC50 in assay [1] is more than 10 µM. Besides, affinity in assay [3] was put at a Ki of 9 nM.

As to `CN1CCN(c2cc(NCCO)nc(N)n2)CC1`, the Ki in assay [3] is 25 nM.

`CC(C)Nc1cc(N2CCN(C)CC2)nc(N)n1`: the EC50 in assay [1] was determined as 0.012 µM. Moreover, the Alpha max in assay [2] came out at 0.57. The Ki in assay [3] stood at 3 nM.

Turning to `CC(C)CNc1cc(N2CCN(C)CC2)cc(N)n1`, the EC50 in assay [1] was 0.05 µM. Further, in assay [2], the Alpha max turned out to be 0.51. The affinity in assay [3], expressed as Ki, was 2 nM.

Regarding `CN[C@@H]1CCN(c2cc(N)nc(NC3CCCC3)c2)C1`, the EC50 in assay [1] is more than 10 µM. Further, the Ki in assay [3] came out at 0.9 nM.

For the molecule `CN[C@@H]1CCN(c2cc(N)nc(NCc3ccccc3)c2)C1`, in assay [3], the Ki was found to be 50 nM. This lies in the double-digit nanomolar range.

For `CN1CCN(c2cc(NC3CCCC3)nc(N)n2)CC1`, the EC50 in assay [1] came to 0.101 µM. Besides, in assay [2], the Alpha max was determined as 0.46. This molecule also yielded a Ki in assay [3] of 1 nM.

`CN[C@@H]1CCN(c2cc(N)nc(N3CCCC3)n2)C1`: the Ki in assay [3] is 127 nM. That is a sub-micromolar value.

Consider `CN[C@@H]1CCN(c2cc(N)nc(NC(C)C)n2)C1`, for which, in assay [4], the Kb is 12.6 nM. The EC50 in assay [1] was more than 10 µM. In assay [3], this molecule displayed a Ki of 6 nM.

With `Nc1nc(N2CCCC2)cc(N2CC3CCCNC3C2)n1` (racemic), in assay [3], the Ki is 40 nM.

Molecule `CN[C@@H]1CCN(c2cc(N)nc(NCc3ccccc3)n2)C1` showed a Ki in assay [3] of 69 nM.

As to `CN[C@@H]1CCN(c2cc(N)nc(NC(C)C)c2)C1`, the Kb in assay [4] was 1.58 nM. In addition, in assay [1], the EC50 was more than 10 µM. The molecule further had a Ki in assay [3] of 3 nM.

As for `CN[C@@H]1CCN(c2cc(N)nc(NCC(C)C)n2)C1`, the Kb in assay [4] is 1.58 nM. Moreover, in assay [1], the EC50 is more than 10 µM. In assay [3], the Ki stood at 1 nM.

Regarding `CN[C@@H]1CCN(c2cc(NC(C)C)nc(N)n2)C1`, the Kb in assay [4] is 10 nM. Besides, the EC50 in assay [1] was more than 10 µM. In assay [3], this molecule registered a Ki of 3 nM.

`CN[C@@H]1CCN(c2cc(NCCO)nc(N)n2)C1` displayed a Ki in assay [3] of 44 nM.

As for `CN1CCN(c2cc(N)nc(NC3CCCC3)n2)CC1`, in assay [1], the EC50 amounted to 0.016 µM. For the same molecule, the Alpha max in assay [2] worked out at 0.63. In assay [3], this molecule registered a Ki of 10 nM.

In turn, `Nc1nc(N2CCCC2)cc(N2CC[C@@H](N)C2)n1` showed a Ki in assay [3] of 64 nM.

Usually EC50 stands for the midpoint of the concentration-response curve. The Ki is the equilibrium dissociation constant of an inhibitor or competing ligand from its target. A high value points to a looser hold on the target.

The values above are taken from ChEMBL document CHEMBL1770114, “Triamino pyrimidines and pyridines as histamine H(4) receptor modulators” (Bioorg Med Chem Lett, 2011).
